Test results reported in ChEMBL document CHEMBL1125603, “2-Chloro-1-(2,4-dichlorophenyl)-3-(1H-imidazol-1-yl)-2-phenylpropan-1-one hydrochloride, a novel, nonmutagenic antibacterial with specific activity against anaerobic bacteria” (1991).
Converted amounts (≈) assume the structure as drawn.

Tests used:
Assay type in all cases: functional
[1] = system: Staphylococcus aureus; assay: Minimum inhibitory concentration against Staphylococcus aureus(ATCC 25923)(in vitro)
Procedure, shortened: (§1)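 Broth microdilution: drug stock of 200 μg/mL in 20% polyethylene glycol 200/water, serially diluted 2-fold in the wells to final concentrations of 0.8–100 μg/mL. Final inoculum was 10⁸ organisms/mL. Plates were held at 37 °C for 48 h, in an anaerobic chamber for anaerobes or a conventional incubator for aerobes. MIC was then read.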

[2] = system: Proteus vulgaris; assay: Minimum inhibitory concentration against Proteus vulgaris(ATCC 13315)(in vitro); procedure, shortened: as §1
[3] = system: Streptococcus pyogenes; assay: Minimum inhibitory concentration against Streptococcus pyogenes(ATCC 19615)(in vitro); procedure, shortened: as §1
[4] = system: Klebsiella pneumoniae; assay: Minimum inhibitory concentration against Klebsiella pneumoniae (ATCC 13883)(in vitro); procedure, shortened: as §1
[5] = system: Escherichia coli; assay: Minimum inhibitory concentration against Escherichia coli(ATCC 25922)(in vitro); procedure, shortened: as §1
[6] = system: Pseudomonas aeruginosa; assay: Minimum inhibitory concentration against Pseudomonas aeruginosa (ATCC 27853)(in vitro); procedure, shortened: as §1
[7] = system: Cutibacterium acnes; assay: Minimum inhibitory concentration against Propionibacterium acnes(NCTC 737)(in vitro); procedure, shortened: as §1
[8] = system: Fusobacterium necrophorum; assay: Minimum inhibitory concentration against Fusobacterium necrophorum (ATCC 11295)(in vitro); procedure, shortened: as §1
[9] = system: Clostridium perfringens; assay: Minimum inhibitory concentration against Clostridium perfringens (NCTC 523)(in vitro)
Procedure, shortened: (§2)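 Broth microdilution MIC in 96-well plates. Drugs dissolved in 20% polyethylene glycol 200/water (stock 200 μg/mL), then serially diluted 2-fold in the wells to final concentrations of 0.8–100 μg/mL. Final inoculum 10⁸ organisms/mL. Plates incubated 48 h at 37 °C in an anaerobic chamber before the MIC was read.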

[10] = system: Bacteroides fragilis; assay: Minimum inhibitory concentration against Bacteroides fragilis (MZ-R)(in vitro); procedure, shortened: as §1
[11] = system: Cutibacterium acnes; assay: Minimum inhibitory concentration against Propionibacterium acnes(NCTC 7337)(in vitro); procedure, shortened: as §1
[12] = system: Bacteroides fragilis; assay: Minimum inhibitory concentration against Bacteroides fragilis (WSI)(in vitro); procedure, shortened: as §1
[13] = system: Clostridium perfringens; assay: Minimum inhibitory concentration against Clostridium perfringens (NCTC 8237)(in vitro); procedure, shortened: as §2
[14] = system: Bacteroides fragilis; assay: Minimum inhibitory concentration against Bacteroides fragilis(NCTC 9344)(in vitro); procedure, shortened: as §1
[15] = system: Anaerococcus prevotii; assay: Minimum inhibitory concentration against Peptococcus prevotti(in vitro); procedure, shortened: as §1
[16] = system: Bacteroides fragilis; assay: Minimum inhibitory concentration against Bacteroides fragilis(NCTC 10581)(in vitro); procedure, shortened: as §1
[17] = system: Peptostreptococcus anaerobius; assay: Minimum inhibitory concentration against Peptostreptococcus anaerobius(in vitro); procedure, shortened: as §1
[18] = system: Bacteroides fragilis; assay: Minimum inhibitory concentration against Bacteroides fragilis(NCTC 9343)(in vitro); procedure, shortened: as §1
[19] = system: Finegoldia magna; assay: Minimum inhibitory concentration against Peptococcus magnus(in vitro); procedure, shortened: as §1

Molecule	MIC [1]	MIC [2]	MIC [3]	MIC [4]	MIC [5]	MIC [6]	MIC [7]	MIC [8]	MIC [9]	MIC [10]	MIC [11]	MIC [12]	MIC [13]	MIC [14]	MIC [15]	MIC [16]	MIC [17]	MIC [18]	MIC [19]
POLYMYXIN B	25 mg/L	1.5 mg/L	1.5 mg/L	< 0.8 mg/L	< 0.8 mg/L	3.1 mg/L	–	–	–	–	–	–	–	–	–	–	–	–	–
O=C(c1ccc(Cl)cc1Cl)C(Cl)(Cn1ccnc1)c1ccccc1 (stereo unspecified)	25 mg/L (≈ 65.8 µM)	> 100 mg/L	1.5 mg/L (≈ 3.95 µM)	> 100 mg/L	> 100 mg/L	> 100 mg/L	< 0.8 mg/L	< 0.8 mg/L	< 0.8 mg/L	< 0.8 mg/L	< 0.8 mg/L	< 0.8 mg/L	< 0.8 mg/L	< 0.8 mg/L	< 0.8 mg/L	< 0.8 mg/L	< 0.8 mg/L	< 0.8 mg/L	< 0.8 mg/L
O=C(c1ccc(Cl)cc1Cl)C(O)(Cn1ccnc1)c1ccccc1 (stereo unspecified)	25 mg/L (≈ 69.2 µM)	> 100 mg/L	–	> 100 mg/L	> 100 mg/L	–	100 mg/L (≈ 277 µM)	> 100 mg/L	12.5 mg/L (≈ 34.6 µM)	> 100 mg/L	50 mg/L (≈ 138 µM)	> 100 mg/L	25 mg/L (≈ 69.2 µM)	> 100 mg/L	12.5 mg/L (≈ 34.6 µM)	50 mg/L (≈ 138 µM)	50 mg/L (≈ 138 µM)	> 100 mg/L	> 100 mg/L
O=C(c1ccc(Cl)cc1Cl)C(Cn1ccnc1)c1ccccc1 (stereo unspecified)	< 0.8 mg/L	6.2 mg/L (≈ 18 µM)	< 0.8 mg/L	> 100 mg/L	> 100 mg/L	> 100 mg/L	< 0.8 mg/L	< 0.8 mg/L	< 0.8 mg/L	< 0.8 mg/L	< 0.8 mg/L	< 0.8 mg/L	< 0.8 mg/L	< 0.8 mg/L	< 0.8 mg/L	< 0.8 mg/L	< 0.8 mg/L	< 0.8 mg/L	< 0.8 mg/L
C=C(C(=O)c1ccc(Cl)cc1Cl)c1ccccc1	< 0.8 mg/L	6.2 mg/L (≈ 22.4 µM)	< 0.8 mg/L	> 100 mg/L	> 100 mg/L	> 100 mg/L	< 0.8 mg/L	< 0.8 mg/L	< 0.8 mg/L	< 0.8 mg/L	< 0.8 mg/L	< 0.8 mg/L	< 0.8 mg/L	< 0.8 mg/L	< 0.8 mg/L	< 0.8 mg/L	< 0.8 mg/L	< 0.8 mg/L	< 0.8 mg/L
Cc1ncc([N+](=O)[O-])n1CCO [METRONIDAZOLE]	–	–	–	–	–	–	> 100 mg/L	< 0.8 mg/L	< 0.8 mg/L	6.2 mg/L (≈ 36.2 µM)	> 100 mg/L	1.5 mg/L (≈ 8.76 µM)	< 0.8 mg/L	< 0.8 mg/L	1.5 mg/L (≈ 8.76 µM)	< 0.8 mg/L	< 0.8 mg/L	< 0.8 mg/L	< 0.8 mg/L
O=C(c1ccc(Cl)cc1Cl)C(Br)(Cn1ccnc1)c1ccccc1 (stereo unspecified)	1.5 mg/L (≈ 3.54 µM)	12.5 mg/L (≈ 29.5 µM)	< 0.8 mg/L	> 100 mg/L	> 100 mg/L	> 100 mg/L	< 0.8 mg/L	< 0.8 mg/L	< 0.8 mg/L	< 0.8 mg/L	< 0.8 mg/L	< 0.8 mg/L	< 0.8 mg/L	< 0.8 mg/L	1.5 mg/L (≈ 3.54 µM)	< 0.8 mg/L	1.5 mg/L (≈ 3.54 µM)	< 0.8 mg/L	1.5 mg/L (≈ 3.54 µM)
O=C(c1ccc(Cl)cc1Cl)C(F)(Cn1ccnc1)c1ccccc1 (stereo unspecified)	50 mg/L (≈ 138 µM)	> 100 mg/L	6.2 mg/L (≈ 17.1 µM)	> 100 mg/L	> 100 mg/L	> 100 mg/L	25 mg/L (≈ 68.8 µM)	25 mg/L (≈ 68.8 µM)	3.1 mg/L (≈ 8.53 µM)	50 mg/L (≈ 138 µM)	25 mg/L (≈ 68.8 µM)	50 mg/L (≈ 138 µM)	3.1 mg/L (≈ 8.53 µM)	50 mg/L (≈ 138 µM)	6.2 mg/L (≈ 17.1 µM)	50 mg/L (≈ 138 µM)	25 mg/L (≈ 68.8 µM)	50 mg/L (≈ 138 µM)	25 mg/L (≈ 68.8 µM)
